Experimental data: publication PMC9357092 (Clinical Cancer Research, 2022)
“And” between values parts separate entries of the source, which are not always exact repeats. Identical values can stand only once. Like-named read-outs stand apart in the source and are kept apart here.

How the values were obtained:
[1] = In vitro metabolism in pooled human intestine microsomes; format: in vitro ADME
Outline: (§1)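 Test compound (0.5 to 50 μmol/L) incubated with pooled human microsomes (0.4 mg/mL) at 37°C for 30 minutes. Overall drug disappearance velocity plotted against initial concentration and fitted to the Michaelis–Menten equation by nonlinear regression. Intrinsic clearance was taken as Vmax/Km.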

[2] = Binding to human brain tissue; format: in vitro ADME; conditions: pooled human brain tissue
[3] = Bidirectional transwell permeability, parental MDCKII monolayer; format: in vitro ADME; conditions: dog, MDCK, pH 7.4, Intrinsic passive transcellular permeability (Papp,A-B/λ), unbound and unionized drug
[4] = Observed clinical plasma, CSF and brain metastasis pharmacokinetics in patients; format: in vivo, human
[5] = In vitro metabolism in pooled human liver microsomes; format: in vitro ADME
Outline: as §1

[6] = Binding to human plasma proteins; format: in vitro ADME; conditions: pooled human plasma
[7] = system: HER2-positive breast cancer; conditions: cited from earlier work; for Cumulative incidence of intervention for CNS metastases: NALA phase III, each drug plus capecitabine, P = 0.043; for CNS objective response rate, monotherapy: pretreated HER2-positive breast cancer patients with progressive brain metastases
[8] = Blood-to-plasma partition ratio; format: in vitro ADME; conditions: blood and plasma
[9] = Whole-body-4Brain PBPK model simulation of plasma and CNS pharmacokinetics; parameters: species or system human; conditions: PBPK input; for fa: assigned based on observed data; for Ka: first-order absorption rate constant; for Ka / Lag time: observed
[10] = parameters: species or system human; conditions: IVIVE predicted
HER2 kinase = conditions: read-out: IC50 for inhibition of HER2 kinase; ADP-Glo assay; cited from earlier work
[11] = cited from earlier work; for Observed CSF concentration (mean) / Observed CSF Kp,uu, geometric mean: 13 patients; for Observed CSF concentration (mean): 300 mg twice daily with trastuzumab and capecitabine, 2-5 hours postdosing

CS(=O)(=O)CCNCc1ccc(-c2ccc3ncnc(Nc4ccc(OCc5cccc(F)c5)c(Cl)c4)c3c2)o1 [lapatinib]
microsomal CLint [1]: 5.66 µL/min/mg
fraction unbound [2]: 0.0004
Papp A→B at 1 h, 1 μmol/L [3]: 4.14 ×10⁻⁶ cm/s
Estimated CSF Kp,uu from observed data ([4]; two patients, assuming fraction unbound in plasma 0.014, data of ref 27): 0.092
microsomal CLint [5]: 22.8 µL/min/mg
fraction unbound [6]: 0.014
Cumulative incidence of intervention for CNS metastases [7]: 29.2%
CNS response rate, combined with stereotactic radiosurgery [7]: 75%
CNS response rate, combined with whole-brain radiation therapy [7]: 79%
CNS objective response rate, monotherapy [7]: 6%

CCOc1cc2ncc(C#N)c(Nc3ccc(OCc4ccccn4)c(Cl)c3)c2cc1NC(=O)/C=C/CN(C)C [neratinib]
microsomal CLint [1]: 24.6 µL/min/mg
fraction unbound [2]: 0.004
Papp A→B at 1 h, 1 μmol/L [3]: 13.5 ×10⁻⁶ cm/s
Unbound plasma concentration corresponding to observed total ([4]; 2 patients, assuming fraction unbound in plasma 0.007, data of ref 28): 0.43 nM and 0.67 nM
microsomal CLint [5]: 39 µL/min/mg
fraction unbound [6]: 0.007
fa [9]: 0.2
Ka [9]: 0.25
Lag time [9]: 0.8 h
Disease-free survival vs placebo, HR ([7]; ExteNET, 240 mg once daily, 1 year, 95% CI 0.46-0.84): 0.63
Cumulative incidence of CNS metastases vs placebo ([7]; ExteNET, 240 mg once daily, 1 year): no statistically significant difference
Cumulative incidence of intervention for CNS metastases [7]: 22.8%
Incidence of symptomatic or progressive CNS recurrence ([7]; NEfERT-T, neratinib plus paclitaxel vs trastuzumab plus paclitaxel): 8.3%
CNS objective response rate, monotherapy [7]: 8%

Cc1cc(Nc2ncnc3ccc(NC4=NC(C)(C)CO4)cc23)ccc1Oc1ccn2ncnc2c1 [tucatinib]
microsomal CLint [1]: 4.5 µL/min/mg
fraction unbound [2]: 0.015
Papp A→B at 1 h, 1 μmol/L [3]: 13.3 ×10⁻⁶ cm/s
microsomal CLint [5]: 41.8 µL/min/mg
fraction unbound [6]: 0.03
blood plasma ratio [8]: 0.93
fa [9]: 0.5
Ka [9]: 0.8
Lag time [9]: 0.6 h
Ratio of BBB passive clearance (PSB) to active efflux clearance (CLefflux,BBB) [10]: 0.83
IC50 (HER2 kinase): 6.9 nM
Observed CSF concentration (mean) ([11]; cycle 1 day 1): 10.9 nmol/L
Observed CSF concentration (mean) ([11]; cycle 2 day 1): 21.6 nmol/L
Observed CSF Kp,uu, geometric mean ([11]; cycle 1 day 1): 0.51
Observed CSF Kp,uu, geometric mean ([11]; cycle 2 day 1): 0.76
Risk of intracranial progression or death, HR ([7]; HER2CLIMB, tucatinib added to trastuzumab and capecitabine, 95% CI 0.22-0.48): 0.32
Risk of death, HR ([7]; HER2CLIMB, tucatinib added to trastuzumab and capecitabine, 95% CI 0.40-0.85): 0.58
